The M2OR odorant receptor database

Columns and labels:
Details in all cases: stereoisomer not certain
OR6X1 (Homo sapiens) = OR6X1 (Homo sapiens) (UniProt Q8NH79)
Outline: (§1)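 Whether a receptor–molecule pair is responsive (active) rests on the original authors' judgment that its measured signal was statistically different from baseline. Pairs without that judgment are non-responsive (inactive). Sources used varied assay methods, commonly transient luciferase assays in mammalian cell lines.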

OR6Y1 (Homo sapiens) = OR6Y1 (Homo sapiens) (UniProt Q8NGX8)
Chain of OR6Y1 (Homo sapiens) (Q8NGX8 whole entry): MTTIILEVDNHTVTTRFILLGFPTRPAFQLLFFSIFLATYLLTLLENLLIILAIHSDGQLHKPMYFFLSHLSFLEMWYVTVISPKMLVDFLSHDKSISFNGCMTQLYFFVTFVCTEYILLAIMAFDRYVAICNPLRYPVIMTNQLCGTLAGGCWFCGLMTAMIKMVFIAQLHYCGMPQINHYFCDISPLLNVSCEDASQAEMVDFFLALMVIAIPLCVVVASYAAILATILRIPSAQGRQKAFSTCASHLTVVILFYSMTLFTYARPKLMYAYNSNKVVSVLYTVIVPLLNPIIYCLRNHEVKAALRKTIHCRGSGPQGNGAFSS
Outline: as §1

OR7A10 (Homo sapiens) = OR7A10 (Homo sapiens) (UniProt O76100)
Chain of OR7A10 (Homo sapiens) (O76100 whole entry): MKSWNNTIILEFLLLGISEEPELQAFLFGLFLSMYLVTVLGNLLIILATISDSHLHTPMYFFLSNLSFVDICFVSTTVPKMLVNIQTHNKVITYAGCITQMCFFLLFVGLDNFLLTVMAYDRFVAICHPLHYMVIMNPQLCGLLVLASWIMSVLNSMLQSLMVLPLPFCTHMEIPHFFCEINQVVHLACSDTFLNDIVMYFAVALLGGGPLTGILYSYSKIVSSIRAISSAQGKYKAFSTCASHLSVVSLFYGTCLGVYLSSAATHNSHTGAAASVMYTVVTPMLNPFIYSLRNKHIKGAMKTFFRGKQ
Outline: as §1

OR7A17 (Homo sapiens) = OR7A17 (Homo sapiens) (UniProt O14581)
Chain of OR7A17 (Homo sapiens) (O14581 whole entry): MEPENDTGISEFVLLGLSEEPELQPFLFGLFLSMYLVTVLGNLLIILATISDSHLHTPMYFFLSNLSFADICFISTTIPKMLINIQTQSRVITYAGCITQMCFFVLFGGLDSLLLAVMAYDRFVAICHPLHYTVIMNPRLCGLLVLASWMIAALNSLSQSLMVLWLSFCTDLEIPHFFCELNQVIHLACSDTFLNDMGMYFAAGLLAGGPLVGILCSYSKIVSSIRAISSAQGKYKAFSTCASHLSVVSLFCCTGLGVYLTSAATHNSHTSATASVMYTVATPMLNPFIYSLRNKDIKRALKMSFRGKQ
Outline: as §1

OR7A5 (Homo sapiens) = OR7A5 (Homo sapiens) (UniProt Q15622)
Chain of OR7A5 (Homo sapiens) (Q15622 whole entry): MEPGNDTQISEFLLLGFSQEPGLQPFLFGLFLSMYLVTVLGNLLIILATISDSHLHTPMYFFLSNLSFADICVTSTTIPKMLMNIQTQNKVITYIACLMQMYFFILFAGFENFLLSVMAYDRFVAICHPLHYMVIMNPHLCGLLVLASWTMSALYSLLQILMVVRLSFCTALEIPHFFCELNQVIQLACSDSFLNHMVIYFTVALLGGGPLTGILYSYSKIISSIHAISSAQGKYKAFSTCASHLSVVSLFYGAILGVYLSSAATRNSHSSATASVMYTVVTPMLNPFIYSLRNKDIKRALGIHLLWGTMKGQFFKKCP
Outline: as §1

OR7C1 (Homo sapiens) = OR7C1 (Homo sapiens) (UniProt O76099)
Chain of OR7C1 (Homo sapiens) (O76099 whole entry): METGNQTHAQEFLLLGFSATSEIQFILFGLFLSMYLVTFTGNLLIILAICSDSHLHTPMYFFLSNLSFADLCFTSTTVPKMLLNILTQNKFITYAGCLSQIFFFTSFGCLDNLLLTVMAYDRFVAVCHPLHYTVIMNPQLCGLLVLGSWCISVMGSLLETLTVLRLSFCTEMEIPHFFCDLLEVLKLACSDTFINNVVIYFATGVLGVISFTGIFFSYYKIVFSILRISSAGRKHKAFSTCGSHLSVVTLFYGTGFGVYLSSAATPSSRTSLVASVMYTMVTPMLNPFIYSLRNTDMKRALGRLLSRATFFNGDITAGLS
Outline: as §1

OR7C2 (Homo sapiens) = OR7C2 (Homo sapiens) (UniProt O60412)
Chain of OR7C2 (Homo sapiens) (O60412 whole entry): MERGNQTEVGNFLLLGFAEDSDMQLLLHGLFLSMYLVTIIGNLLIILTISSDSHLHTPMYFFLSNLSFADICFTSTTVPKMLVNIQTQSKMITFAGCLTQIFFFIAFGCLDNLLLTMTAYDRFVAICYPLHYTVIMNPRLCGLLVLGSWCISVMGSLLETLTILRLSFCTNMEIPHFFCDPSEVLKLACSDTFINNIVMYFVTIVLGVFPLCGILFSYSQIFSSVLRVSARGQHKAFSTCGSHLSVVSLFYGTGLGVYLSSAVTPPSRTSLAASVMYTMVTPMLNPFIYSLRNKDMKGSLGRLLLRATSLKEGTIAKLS
Outline: as §1

OR7D2 (Homo sapiens) = OR7D2 (Homo sapiens) (UniProt Q96RA2)
Chain of OR7D2 (Homo sapiens) (Q96RA2 whole entry): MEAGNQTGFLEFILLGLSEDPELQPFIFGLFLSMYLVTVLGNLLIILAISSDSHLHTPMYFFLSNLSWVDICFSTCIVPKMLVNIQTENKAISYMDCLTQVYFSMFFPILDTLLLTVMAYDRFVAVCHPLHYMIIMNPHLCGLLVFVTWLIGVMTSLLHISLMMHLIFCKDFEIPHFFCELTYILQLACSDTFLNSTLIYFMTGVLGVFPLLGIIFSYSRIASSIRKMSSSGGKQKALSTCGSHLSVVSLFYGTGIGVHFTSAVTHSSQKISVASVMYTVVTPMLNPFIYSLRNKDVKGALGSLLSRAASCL
Outline: as §1

OR7D4 (Homo sapiens) = biological target: T1, OR7D4 (Homo sapiens) (UniProt Q8NG98)
T1 sequence (whole entry): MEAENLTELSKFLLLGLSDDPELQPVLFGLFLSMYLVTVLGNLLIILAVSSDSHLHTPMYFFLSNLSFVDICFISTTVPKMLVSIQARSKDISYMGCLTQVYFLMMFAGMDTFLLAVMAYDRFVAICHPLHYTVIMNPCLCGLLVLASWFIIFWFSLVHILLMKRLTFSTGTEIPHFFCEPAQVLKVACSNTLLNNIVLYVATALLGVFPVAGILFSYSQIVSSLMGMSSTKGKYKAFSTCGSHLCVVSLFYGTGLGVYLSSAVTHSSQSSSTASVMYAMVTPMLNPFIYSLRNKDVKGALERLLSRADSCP
Outline: as §1

OR7E24 (Homo sapiens) = OR7E24 (Homo sapiens) (UniProt Q6IFN5)
Chain of OR7E24 (Homo sapiens) (Q6IFN5 whole entry): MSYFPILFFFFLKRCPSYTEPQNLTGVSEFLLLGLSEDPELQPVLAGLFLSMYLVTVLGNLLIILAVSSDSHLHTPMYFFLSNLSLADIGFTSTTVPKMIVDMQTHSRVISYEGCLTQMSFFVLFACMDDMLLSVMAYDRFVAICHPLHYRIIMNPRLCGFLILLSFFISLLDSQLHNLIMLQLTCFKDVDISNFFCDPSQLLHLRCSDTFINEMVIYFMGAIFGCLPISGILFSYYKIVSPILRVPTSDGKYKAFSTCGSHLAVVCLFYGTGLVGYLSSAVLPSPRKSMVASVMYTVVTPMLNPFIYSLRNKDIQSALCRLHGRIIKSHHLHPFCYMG
Outline: as §1

OR7G1 (Homo sapiens) = OR7G1 (Homo sapiens) (UniProt Q8NGA0)
Chain of OR7G1 (Homo sapiens) (Q8NGA0 whole entry): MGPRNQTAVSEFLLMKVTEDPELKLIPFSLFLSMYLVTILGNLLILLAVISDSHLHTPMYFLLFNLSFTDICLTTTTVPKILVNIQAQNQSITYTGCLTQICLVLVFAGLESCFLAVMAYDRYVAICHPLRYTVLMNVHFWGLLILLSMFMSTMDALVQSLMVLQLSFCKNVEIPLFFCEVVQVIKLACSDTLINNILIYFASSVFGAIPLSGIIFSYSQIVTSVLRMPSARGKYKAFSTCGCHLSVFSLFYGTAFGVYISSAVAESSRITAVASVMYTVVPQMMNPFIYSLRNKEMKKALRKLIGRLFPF
Outline: as §1

OR7G2 (Homo sapiens) = OR7G2 (Homo sapiens) (UniProt Q8NG99)
Chain of OR7G2 (Homo sapiens) (Q8NG99 whole entry): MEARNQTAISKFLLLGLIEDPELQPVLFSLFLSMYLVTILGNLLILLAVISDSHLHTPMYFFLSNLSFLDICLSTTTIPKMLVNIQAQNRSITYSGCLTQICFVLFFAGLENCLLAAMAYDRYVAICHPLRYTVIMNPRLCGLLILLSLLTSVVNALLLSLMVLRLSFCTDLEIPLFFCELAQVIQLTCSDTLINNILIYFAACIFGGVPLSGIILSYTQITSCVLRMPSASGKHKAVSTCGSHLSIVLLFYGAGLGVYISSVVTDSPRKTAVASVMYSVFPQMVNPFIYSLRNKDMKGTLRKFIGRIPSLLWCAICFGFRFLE
Outline: as §1

OR7G3 (Homo sapiens) = OR7G3 (Homo sapiens) (UniProt Q8NG95)
Chain of OR7G3 (Homo sapiens) (Q8NG95 whole entry): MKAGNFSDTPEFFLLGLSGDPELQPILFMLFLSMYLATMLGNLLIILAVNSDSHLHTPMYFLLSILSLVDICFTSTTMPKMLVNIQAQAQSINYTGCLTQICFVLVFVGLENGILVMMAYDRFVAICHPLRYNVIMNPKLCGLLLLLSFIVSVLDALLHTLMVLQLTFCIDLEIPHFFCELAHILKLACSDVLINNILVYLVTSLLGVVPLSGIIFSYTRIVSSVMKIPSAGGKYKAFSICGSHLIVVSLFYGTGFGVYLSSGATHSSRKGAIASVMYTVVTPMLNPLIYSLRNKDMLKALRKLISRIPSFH
Outline: as §1

OR8A1 (Homo sapiens) = OR8A1 (Homo sapiens) (UniProt Q8NGG7)
Chain of OR8A1 (Homo sapiens) (Q8NGG7 whole entry): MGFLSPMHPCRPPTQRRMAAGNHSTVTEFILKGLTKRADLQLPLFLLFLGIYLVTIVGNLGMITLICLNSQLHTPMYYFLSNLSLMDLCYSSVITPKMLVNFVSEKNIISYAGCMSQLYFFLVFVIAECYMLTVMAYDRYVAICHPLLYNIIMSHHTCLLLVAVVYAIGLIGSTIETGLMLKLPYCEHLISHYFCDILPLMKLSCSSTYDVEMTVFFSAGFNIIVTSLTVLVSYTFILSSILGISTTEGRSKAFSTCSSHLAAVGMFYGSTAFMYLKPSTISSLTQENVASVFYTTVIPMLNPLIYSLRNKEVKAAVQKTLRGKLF
Outline: as §1

OR7A5 M81I = tested on: OR7A5 M81I
Outline: as §1

OR7C1 V126I E171K = tested on: OR7C1 V126I E171K
Outline: as §1

OR7D4 R88W = tested on: OR7D4 R88W
Outline: as §1

OR7D4 = tested on: OR7D4
Chain of OR7D4 (as listed by the source): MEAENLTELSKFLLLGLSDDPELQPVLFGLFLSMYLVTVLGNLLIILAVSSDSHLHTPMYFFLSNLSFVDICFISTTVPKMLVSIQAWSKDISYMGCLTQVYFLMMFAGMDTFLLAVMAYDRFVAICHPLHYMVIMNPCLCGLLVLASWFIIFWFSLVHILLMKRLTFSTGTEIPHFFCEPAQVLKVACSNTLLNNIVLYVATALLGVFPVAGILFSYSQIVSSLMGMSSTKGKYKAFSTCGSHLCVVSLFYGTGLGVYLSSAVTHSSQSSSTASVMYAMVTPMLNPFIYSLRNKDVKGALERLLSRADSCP
Outline: as §1

OR7G2 = tested on: OR7G2
Chain of OR7G2 (as listed by the source): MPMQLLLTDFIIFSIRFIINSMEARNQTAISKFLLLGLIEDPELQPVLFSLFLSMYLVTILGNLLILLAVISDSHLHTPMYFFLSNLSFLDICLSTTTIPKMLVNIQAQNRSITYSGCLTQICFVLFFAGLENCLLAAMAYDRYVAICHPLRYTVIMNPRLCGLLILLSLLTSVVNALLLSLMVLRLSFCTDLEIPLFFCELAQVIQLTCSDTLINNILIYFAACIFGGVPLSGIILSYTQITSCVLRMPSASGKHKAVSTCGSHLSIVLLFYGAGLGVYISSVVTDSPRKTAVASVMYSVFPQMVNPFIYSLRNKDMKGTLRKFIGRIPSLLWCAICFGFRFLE
Outline: as §1

OR7G3 M29V = tested on: OR7G3 M29V
Chain of OR7G3 M29V (as listed by the source, stated change not applied): as the sequence (Q8NG95 whole entry) above, with M29V counted along it
Outline: as §1

Measured: odorant receptor agonist call;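 note: active if original authors judged signal statistically different from baseline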

Chain of OR6X1 (Homo sapiens) (Q8NH79 whole entry): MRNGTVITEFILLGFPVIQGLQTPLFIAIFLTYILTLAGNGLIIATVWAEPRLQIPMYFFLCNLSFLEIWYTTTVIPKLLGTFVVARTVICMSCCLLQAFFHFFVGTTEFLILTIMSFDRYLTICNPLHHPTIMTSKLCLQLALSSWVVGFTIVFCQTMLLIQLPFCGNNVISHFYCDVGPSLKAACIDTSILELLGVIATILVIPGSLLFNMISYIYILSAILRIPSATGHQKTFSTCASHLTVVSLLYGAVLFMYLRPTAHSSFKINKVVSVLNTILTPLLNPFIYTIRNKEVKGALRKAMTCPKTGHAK

Cc1c([N+](=O)[O-])c(C)c([N+](=O)[O-])c(C(C)(C)C)c1[N+](=O)[O-]
not listed: OR7A5 M81I | OR7C1 V126I E171K | OR7D4 R88W | OR7D4 | OR7G2 | OR7G3 M29V
inactive: all other assays above

C=CCOC(=O)Cc1ccccc1
not listed: OR7G2 (Homo sapiens)
inactive: all other assays above

C=C(C)C1CCC2(C)OOC(C1)O2 (stereo not given)
inactive: OR7D4 (Homo sapiens) | OR7D4
